# Data from PubChem BioAssay.
# Calls of active or inactive are those of the source.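 Rule for the calls, unless noted: active = viability at or under a set limit in both replicates, limit being median viability minus 3 SD (cut at about 48% in these data, passing the limit was not always enough); inconclusive = at or under the limit in just one replicate; inactive = at or above the limit in both replicates.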
# Tests used:
# [1] = SK-BR-3 cell growth inhibitors, pilot screen, 24 h, human (AID 572;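 active = viability at or below 10% of carrier control in both of two separate runs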;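 note: compound exposure lasted between 18 and 24 h rather than exactly 24 h; 100% = carrier-treated control wells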); conditions: SK-BR-3 viability, CellTiter-Glo luminescence, at 10 µM, stronger effect = lower value
# [2] = HUVEC growth inhibition – cell-based, human, primary screen (AID 575;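 active = viability at or below 30% in both replicate assays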;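 note: 100% = median of untreated cell wells with 0.1% DMSO on each plate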); conditions: HUVEC proliferation, CellTiter-Glo luminescence, 72 h; at 10 µM; stronger effect = lower value
# In short: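 Test system: primary human umbilical vein endothelial cells. Quantity: 1250 cells/well. Compound: single 10 µM dose, 0.1% DMSO, from 5x medium stock. Timing: 72 h treatment at 37 °C. Detection: ATP-based CellTiter-Glo luminescent read. Benchmarks: vehicle and MePR control wells. Format: 384-well plates coated with collagen.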
# [3] = growth inhibitors of H69AR lung tumor, primary screen, human, duplicate replicates (AID 580); conditions: H69AR lung tumor cells viability, ATP luminescence, 72 h; at 10 µM; stronger effect = lower value;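 note: 100% = mean luminescence of untreated wells and 0% = no signal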
# [4] = reversal of MRP1-mediated doxorubicin resistance, pilot screen, H69AR cells, doxorubicin co-treatment (AID 601;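 active = viability loss from added drug above about 55%, and viability with drug at most 40%, in both replicates, limit read from the data, passing the limit was not always enough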); conditions: CellTiter-Glo, 72 h, at 10 µM; for differential viability (reversal): stronger effect = higher value
# [5] = 384-well plate pilot, post-Golgi transport modulator project, inhibition of yeast transport mutant growth (AID 636; in the data active = inhibition above about 31%); conditions: absorbance 615 nm, about 18 h, stronger effect = higher value
# [6] = growth suppression of yeast trafficking mutant, preliminary HTS, modulators of trafficking downstream of Golgi apparatus project, 1536-format plate, OD 615 nm (AID 637; in the data active = inhibition above about 30%); conditions: yeast transport mutant growth, absorbance 615 nm, 18 h; stronger effect = higher value
# [7] = H69AR cells + 2 uM doxorubicin, measured here: viability with 2 uM doxorubicin, stronger effect = lower value
# [8] = H69AR cells, compound alone cytotoxicity
SMILES,viability [1],viability [2],viability [3],differential viability (reversal) ([4]; H69AR cells + 2 uM doxorubicin),"viability [4, 7]","viability [4, 8]",inhibition [5],inhibition [6]
COc1ccc(S(=O)(=O)Nc2ccccc2SC)cc1C,94% (inactive),87.8% (inactive),87% (inactive),-8.52% (inactive),95.5%,87%,-6.99% (inactive),0% (inactive)
Cc1cc(C)n(-c2nc3sc4c(c3c3nnc(SCC(N)=O)n23)CC(C)(C)OC4)n1,84% (inactive),97.4% (inactive),90.7% (inactive),3.85% (inactive),86.8%,90.7%,0.68% (inactive),-3.87% (inactive)
COc1ccccc1NC1=NC(c2ccc(Cl)cc2)N=C(N)N1 (configuration not stated),91% (inactive),68.2% (inactive),10% (active),-30.4% (inactive),40.5%,10%,-5.27% (inactive),0% (inactive)
C=CCNC(=O)C1CC(=O)N(c2ccc(OCC(=O)Nc3ccc(OC)cc3)cc2)C1 (configuration not stated),99% (inactive),112% (inactive),108% (inactive),5.12% (inactive),103%,108%,-0.81% (inactive),-0.18% (inactive)
Cc1ccc2c(c1C)NC(C(=O)O)C1CC=CC21 (configuration not stated),91% (inactive),98.1% (inactive),98.2% (inactive),1.46% (inactive),96.7%,98.2%,-1.73% (inactive),-1.09% (inactive)
c1ccc(Cn2ncc3c2ncn2c(-c4ccncc4)nnc32)cc1,99% (inactive),95.3% (inactive),95% (inactive),-1.95% (inactive),96.9%,95%,-8.77% (inactive),-6.77% (inactive)
CC(=O)N=c1sc(S(N)(=O)=O)nn1C,84% (inactive),77.6% (inactive),93.9% (inactive),21.1% (inactive),72.8%,93.9%,0.39% (inactive),3.17% (inactive)
COc1ccc(NC(=O)N2CCN(c3nc(-c4cccc(OC)c4)cs3)CC2)cc1,94% (inactive),49.3% (inactive),82.8% (inactive),-4.01% (inactive),86.8%,82.8%,-9.59% (inactive),-4.52% (inactive)
CC(=O)OC1CSc2nc3ccccc3n2C1 (configuration not stated),84% (inactive),111% (inactive),93.4% (inactive),7.46% (inactive),85.9%,93.4%,-8.11% (inactive),3.45% (inactive)
c1ccc(-c2nc3ccccc3nc2-c2ccccn2)nc1,89% (inactive),107% (inactive),89.5% (inactive),-9.55% (inactive),99.1%,89.5%,-1.17% (inactive),0.98% (inactive)
Cc1c(OCC(F)(F)F)ccnc1CS(=O)c1nc2ccccc2[nH]1 (configuration not stated),99% (inactive),100% (inactive),93.8% (inactive),4.31% (inactive),89.5%,93.8%,-1.69% (inactive),4.33% (inactive)
CCn1c(SCC(=O)C(C)(C)C)nnc1-c1cnccn1,81% (inactive),107% (inactive),105% (inactive),15.9% (inactive),89.2%,105%,-3.7% (inactive),-9.35% (inactive)
CC(C)OC(=O)C(C)(C)Oc1ccc(C(=O)c2ccc(Cl)cc2)cc1,88% (inactive),90.1% (inactive),103% (inactive),8.95% (inactive),94.5%,103%,0.78% (inactive),-7.67% (inactive)
Cc1cc(=O)n2[nH]c(-c3ccc(Cl)cc3)cc2n1,108% (inactive),75.8% (inactive),99.2% (inactive),8.53% (inactive),90.7%,99.2%,-4.66% (inactive),5.45% (inactive)
CCOC(=O)c1c(C)[nH]c(C)c1C(=O)COC(=O)CNC(=O)c1ccc(OCC)cc1,96% (inactive),77.9% (inactive),88.3% (inactive),4.05% (inactive),84.2%,88.3%,-2.34% (inactive),-0.66% (inactive)
CCCCN(Cc1cc2cc(OC)ccc2[nH]c1=O)C(=O)c1ccccn1,102% (inactive),98% (inactive),102% (inactive),6.81% (inactive),95%,102%,-5.14% (inactive),-3.82% (inactive)
CCOc1ccc(-c2c(C#N)c(N)nc3c2c(=O)n(C)c(=O)n3C)cc1OC,114% (inactive),86% (inactive),94.7% (inactive),2.56% (inactive),92.1%,94.7%,-6.44% (inactive),6.77% (inactive)
CCN(CC)CCNC(=O)c1ccc(NC(C)=O)cc1,136% (inactive),96.6% (inactive),94.8% (inactive),-6.82% (inactive),102%,94.8%,-1.69% (inactive),3.5% (inactive)
Cc1cccc(NC(=O)c2ccc(S(=O)(=O)N(C)C)cc2)n1,112% (inactive),96.1% (inactive),94.2% (inactive),2.72% (inactive),91.4%,94.2%,-0.8% (inactive),2.73% (inactive)
